Measurements taken from ChEMBL document CHEMBL1134580, “Novel hypotensive agents from Verbesina caracasana. 8. Synthesis and pharmacology of (3,4-dimethoxycinnamoyl)-N(1)-agmatine and synthetic analogues” (2001).

Columns and labels:
Rattus norvegicus [1] = test: Changes in diastolic Blood pressure following iv administration at (4.12 umol/kg) anesthetized rats; type: functional
In short: (§1)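 Adult male Wistar rats (280 ± 5 g) anesthetized with 10% (w/v) ethylurethane in saline, 1 mL/100 g ip. Trachea cannulated for spontaneous breathing, body temperature held at 37 °C, 60 min stabilization. Single iv injection into the femoral vein of a saline-dissolved drug, dose expressed as free base; n = 4 per drug. Aortic systolic/diastolic BP recorded via a femoral artery catheter and pressure transducer; peak change taken.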

Rattus norvegicus [2] = test: Changes in systolic Blood pressure following iv administration at (4.12 umol/kg) anesthetized rats; type: functional; in short: as §1
Rattus norvegicus [3] = test: Changes in diastolic blood pressure following iv administration at 4.12 umol/kg in anesthetized rats; type: functional, Artery; in short: as §1
Rattus norvegicus [4] = test: Changes in systolic blood pressure following iv administration at 4.12 umol/kg in anesthetized rats; type: functional, Artery; in short: as §1
Rattus norvegicus [5] = test: Changes in systolic blood pressure following iv administration at (4.12 umol/kg) anesthetized rats; type: functional; in short: as §1
Rattus norvegicus [6] = test: Changes in diastolic blood pressure following iv administration at (4.12 umol/kg) anesthetized rats; type: functional; in short: as §1
Rattus norvegicus [7] = test: Changes in systolic Blood pressure following iv administration at (25 umol/kg) anesthetized rats; type: functional; in short: as §1
Rattus norvegicus [8] = test: Changes in diastolic Blood pressure following iv administration at (25 umol/kg) anesthetized rats; type: functional; in short: as §1
Rattus norvegicus [9] = test: Changes in diastolic blood pressure following iv administration at (12 umol/kg)anesthetized rats; type: functional; in short: as §1
Rattus norvegicus [10] = test: Changes in systolic blood pressure following iv administration at (12 umol/kg)anesthetized rats; type: functional; in short: as §1
Rattus norvegicus [11] = test: Changes in systolic Blood pressure following iv administration at (5 umol/kg) anesthetized rats; type: functional; in short: as §1
Rattus norvegicus [12] = test: Changes in diastolic Blood pressure following iv administration at (5 umol/kg) anesthetized rats; type: functional; in short: as §1
Rattus norvegicus [13] = test: Changes in diastolic Blood pressure following iv administration at (8 umol/kg) anesthetized rats; type: functional; in short: as §1
Rattus norvegicus [14] = test: Changes in systolic Blood pressure following iv administration at (8 umol/kg) anesthetized rats; type: functional; in short: as §1

Question: For `COc1ccc(/C=C/C(=O)NCCN=C(N)N)cc1OC.CS(=O)(=O)O`, which Blood pressure (Rattus norvegicus [1]) is on record?
Answer: -33 mmHg

Question: What about the Blood pressure (Rattus norvegicus [2]) of the same molecule?
Answer: -29 mmHg

Question: For `COc1ccc(/C=C/C(=O)NCCCCN=C(N)N)cc1OC.CS(=O)(=O)O`, which Blood pressure (Rattus norvegicus [3]) is on record?
Answer: -30 mmHg

Question: And the Blood pressure (Rattus norvegicus [4])?
Answer: -21 mmHg

Question: For `COc1ccc(C(=O)NCCCC/N=C(\N)NCC=C(C)C)cc1.CS(=O)(=O)O`, which Blood pressure (Rattus norvegicus [1]) is on record?
Answer: -31 mmHg

Question: And the Blood pressure (Rattus norvegicus [2])?
Answer: -28 mmHg

Question: For `COc1ccc(/C=C/C(=O)NCCCN=C(N)N)cc1OC.CS(=O)(=O)O`, which Blood pressure (Rattus norvegicus [1]) is on record?
Answer: -28 mmHg

Question: What about the Blood pressure (Rattus norvegicus [2]) of the same molecule?
Answer: -24 mmHg

Question: With `COc1ccc(C=CC(=O)NCCCCN=C(N)N)cc1OC` as the molecule, how does the Blood pressure (Rattus norvegicus [1]) read?
Answer: -10 mmHg

Question: What about the Blood pressure (Rattus norvegicus [2]) of the same molecule?
Answer: -12 mmHg

Question: Which Blood pressure (Rattus norvegicus [5]) does the source give for `COc1ccc(/C=C/C(=O)NCCCCCCN=C(N)N)cc1OC.CS(=O)(=O)O` here?
Answer: -14 mmHg

Question: What about the Blood pressure (Rattus norvegicus [6]) of the same molecule?
Answer: -36 mmHg

Question: Which Blood pressure (Rattus norvegicus [1]) does the source give for `COc1ccc(/C=C/C(=O)NCCCCCN=C(N)N)cc1OC.CS(=O)(=O)O` here?
Answer: -27 mmHg

Question: What about the Blood pressure (Rattus norvegicus [2]) of the same molecule?
Answer: -17 mmHg

Question: Which results are given for `N=C(N)NCCN1CCCCCCC1` [GUANETHIDINE]?
Answer: Blood pressure (Rattus norvegicus [7]): -32 mmHg; Blood pressure (Rattus norvegicus [8]): -23 mmHg

Question: Which Blood pressure (Rattus norvegicus [9]) does the source give for `C[N+](C)(C)CCCCCC[N+](C)(C)C.[Cl-].[Cl-]` [HEXAMETHONIUM CHLORIDE] here?
Answer: -30 mmHg

Question: What about the Blood pressure (Rattus norvegicus [10]) of the same molecule?
Answer: -46 mmHg

Question: How did the Blood pressure (Rattus norvegicus [11]) turn out when `COc1ccc(Cc2nccc3cc(OC)c(OC)cc23)cc1OC` [PAPAVERINE] was run?
Answer: -21 mmHg

Question: What about the Blood pressure (Rattus norvegicus [12]) of the same molecule?
Answer: -16 mmHg

Question: What does the source list for `COC(=O)[C@H]1[C@H]2C[C@@H]3c4[nH]c5cc(OC)ccc5c4CCN3C[C@H]2C[C@@H](OC(=O)c2cc(OC)c(OC)c(OC)c2)[C@@H]1OC` [RESERPINE]?
Answer: Blood pressure (Rattus norvegicus [13]): -27 mmHg; Blood pressure (Rattus norvegicus [14]): -34 mmHg
